Experimental data reported in ChEMBL document CHEMBL1139257, “The absolute configuration plays an important role in muscarinic activity of BGT-A and its analogs” (Bioorg Med Chem, 2008).
Active and inactive are the calls of the source. No cut-off for these calls is given here.

Columns and labels:
[1] = species: Cavia porcellus; assay: (§1) Antagonist activity at guinea pig mAChR assessed as inhibition of carbachol-induced iris muscle contraction; type: functional, tissue-based
Outline: (§2)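 pA2 values derived by Arunlakshana–Schild analysis of contraction responses; data as means SEM.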

[2] = Displacement of [3H]NMS from mAChR in SD rat submandibulary gland by rapid filtration technique
Outline: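 Membranes from male SD rat (220–240 g) submandibulary glands, homogenised in ice-cold 0.32 M sucrose/50 mM Tris pH 7.4, spun at 1000g then 20,000g, at 4 °C. Membranes (0.1 mg protein) incubated at 37 °C with [3H]NMS and increasing compound concentrations in Tris buffer. Filtered through glass fibre, washed three times. Run in duplicate. IC50 by curve fit, Ki by Cheng–Prusoff.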

[3] = species: Oryctolagus cuniculus; assay: Mydriatic effect in rabbit assessed as change in pupil diameter under constant light at 0.02 M after 10 mins; type: functional
Outline: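 Rabbits (2.5–3.0 kg, either sex), randomised into groups of five. 0.05 ml agent dropped into left eye, right eye as control reference. Left pupil diameter (mm) read under constant light before and 10 min after dosing. Significance by Student's t-test, P < 0.05.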

[4] = (§3) Agonist activity at guinea pig mAChR assessed as stimulation of carbachol-induced iris muscle contraction; type: functional, tissue-based, Cavia porcellus
Outline: (§4)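 Iris contraction assay: EC50 (agonist concentration giving half-maximal response) and log concentration–response slopes obtained by nonlinear sigmoidal dose–response logistic curve fitting. Data given as means SEM; significance by Student's t-test, P < 0.05.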

[5] = species: Cavia porcellus; assay: as §3; type: functional, tissue-based; outline: as §4
[6] = Agonist activity at guinea pig mAChR assessed as stimulation of carbachol-induced iris muscle contraction relative to carbachol; type: functional; settings: Cavia porcellus
[7] = species: Oryctolagus cuniculus; assay: Myotic effect in rabbit assessed as change in pupil diameter under constant light at 0.02 M after 10 mins; type: functional
Outline: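 Twenty healthy rabbits (2.5–3.0 kg, either sex) were randomised into four groups of five. Left pupil diameter (mm) was read under constant light before and 10 min after 0.05 ml agent was dropped in; the right eye served as control reference. Significance by Student's t-test, P < 0.05.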

[8] = as §1; type: functional, tissue-based, Cavia porcellus; outline: as §2

SMILES: CC(=O)O[C@@H]1CC2C[C@H](OC(=O)c3ccc(Cl)cc3)CC1N2C (some centres undefined)
- Activity [1]: inactive
- Ki [2]: 73 µM
- Activity [3]: 3%

SMILES: CC(=O)O[C@H]1CC2C[C@@H](OS(=O)(=O)c3ccccc3)CC1N2C (some centres undefined)
- pEC50 [4]: 6.06
- Activity [5]: Dose-dependent effect
- Emax [6]: 87.1%
- Ki [2]: 0.04 µM
- Activity [7]: 44%

SMILES: CC(=O)O[C@H]1CC2C[C@@H](OC(=O)c3ccc([N+](=O)[O-])cc3)CC1N2C (some centres undefined)
- pA2 [8]: 6.11
- Ki [2]: 3.7 µM
- Activity [3]: 35.1%

SMILES: C[N+](C)(C)CCOC(N)=O.[Cl-] [CARBACHOL]
- pEC50 [4]: 6.57
- Emax [6]: 100%

SMILES: CC(=O)O[C@@H]1CC2C[C@H](OS(=O)(=O)c3ccccc3)CC1N2C (some centres undefined)
- Activity [7]: 4.7%

SMILES: CC(=O)O[C@H]1CC2C[C@@H](OC(=O)c3ccc(Cl)cc3)CC1N2C (some centres undefined)
- Ki [2]: 9 µM
- Activity [3]: 32.2%

SMILES: CC(=O)O[C@@H]1CC2C[C@H](OC(=O)c3ccc([N+](=O)[O-])cc3)CC1N2C (some centres undefined)
- Activity [1]: inactive
- Ki [2]: 450 µM
- Activity [3]: 3.7%
